Rows were chosen to be rich in hits. Some 5.8% of all compounds tested hit in one or more screens of this group.
ROMK mod – ROMK potassium channel modulators, primary screen, cell-based, thallium flux, MLSMR library. ATP-sensitive inward rectifier potassium channel 1 (Homo sapiens), P48048. Tet-inducible ROMK, thallium flux fluorescence; actives lie on both sides. B-score at 10 µM. 2% of 130,000 active;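 active means signal ratio slope over the read window, or its plate-corrected B-score, at least 3 SD from the plate mean, either direction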;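 further: B-score of the F/F0 ratio slope over 7 to 12 s after thallium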
WT yeast gro inh – growth inhibition of WT strain, primary screen, mitochondrial fusion inhibitor project, WT and mutant strains, chemical genetic. AID 1362, 2008. inhibition, % at 10 µM. 2.1% of 190,000 active. mitochondrial fusion phenotypic screen; in the data active means inhibition above about 58%; tested in S. cerevisiae
p47phox inh – p47phox/p22phox peptide binding inhibitors, primary screen, biochemical, uHTS, NADPH oxidase regulatory subunit; Neutrophil cytosol factor 1 (Homo sapiens), P14598; AID 1274, 2008; fluorescence polarization, 2 h; inhibition, % at 24.7 µM; 0.53% of 220,000 active;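 active means inhibition above about 30%, limit read from the data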
14-3-3 Bad inh – inhibitors of 14-3-3 zeta/Bad binding, primary screen, biochemical, TR-FRET, bovine 14-3-3 zeta | 14-3-3 protein zeta/delta (Bos taurus), P63103 | TR-FRET 14-3-3zeta/Dy647-pBad peptide displacement, 1 h | inhibition, % at 21.7 µM | 0.71% of 220,000 active | AID 781, 2007;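 active means inhibition above about 70%, limit read from the data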
Target sequence (P63103 whole entry, looked up): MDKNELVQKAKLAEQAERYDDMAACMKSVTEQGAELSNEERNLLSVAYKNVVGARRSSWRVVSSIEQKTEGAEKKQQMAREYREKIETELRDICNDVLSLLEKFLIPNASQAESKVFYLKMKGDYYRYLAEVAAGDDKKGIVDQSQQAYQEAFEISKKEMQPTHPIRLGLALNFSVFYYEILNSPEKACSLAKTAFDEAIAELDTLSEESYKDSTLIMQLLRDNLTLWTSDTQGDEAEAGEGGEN
RBBP9 inhibitor – human RBBP9 inhibitors, primary screen, biochemical, fluorescence polarization, FP-Rh probe, HTS; Serine hydrolase RBBP9 (Homo sapiens), O75884; recombinant RBBP9; inhibition, % at 7.94 µM; 0.2% of 220,000 active; AID 1515, 2009;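 active means inhibition above the campaign mean of all tested compounds plus 3 SD, cut at about 14% in these data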
Target sequence (O75884 whole entry, looked up): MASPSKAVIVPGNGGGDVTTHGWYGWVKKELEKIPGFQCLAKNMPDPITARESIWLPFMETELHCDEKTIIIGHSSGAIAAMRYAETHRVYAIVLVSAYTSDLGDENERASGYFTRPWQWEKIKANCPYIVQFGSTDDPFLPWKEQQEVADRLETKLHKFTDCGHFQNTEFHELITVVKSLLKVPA
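Material: RBBP9 protein. Amount: RBBP9 at 2.5 µM in dispensed solution, before mixing. Schedule: 30 min then 45 min, 25 °C. Medium: Tris buffer pH 8.0, NaCl, Pluronic. Measured by: fluorescence polarization. Measure: percent inhibition from mP, scaled between DMSO and no-protein wells. Replication: one well per compound.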
Cl transport mod – KCC2 cotransporter modulators, thallium flux, primary screen, cell-based, HEK293 KCC2, FluoZin-2 fluorescence, MLSMR; Solute carrier family 12 member 5 (Homo sapiens), Q9H2X9; KCC2 cells, thallium flux FluoZin-2 fluorescence; B-score of Tl+ flux slope (higher = more flux/activation; lower = inhibition) at 10 µM; 2.2% of 190,000 active; AID 1456, 2008;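 active means thallium flux slope and its plate-corrected score both differing from the plate sample mean at a set confidence after two filtering rounds, in either direction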;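 further: slope of fluorescence scaled to starting intensity during 10 to 20 s after thallium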
Each line names hits and unclear results; the compound was inactive in the other large screens.

O=C(OCC(=O)c1ccc(S(=O)(=O)N2CCCC2)cc1)C1=COCCO1	p47phox inh active (no result: Cl transport mod)
CCCN1C(=O)c2ccccc2NC1c1ccc(OC)c(CSc2ccccn2)c1 (centres undefined)	WT yeast gro inh 63.6 (no result: ROMK mod)
O=S1(=O)N=C(Oc2cccc3ccccc23)c2ccccc21	14-3-3 Bad inh 85.7
CCSC(=Nc1ccccc1)Nc1ccccc1	none
Cc1cc(=O)oc2cc(OCC(=O)Nc3cccc(S(=O)(=O)N(C)C)c3)ccc12	p47phox inh 31
COc1ccccc1NC(=O)/C(=C/c1cccc([N+](=O)[O-])c1)c1ccccc1	none
CC1=C(C#N)C(=O)N(C2CCS(=O)(=O)C2)C(=O)/C1=C\c1ccco1 (centres undefined)	ROMK mod -2.9, 14-3-3 Bad inh 77 (no result: WT yeast gro inh)
Cc1c(Cl)cccc1-n1c(SCC(=O)NCc2ccccc2Cl)nnc1-c1ccncc1	none (no result: ROMK mod)
O=C(Nc1cccc(S(=O)(=O)N2CCCC2)c1)c1ccc2c(c1)OCO2	none (no result: ROMK mod)
COc1cc2cc(CN(CCc3cccc(C)c3)C(=S)NCCCN3CCOCC3)c(=O)[nH]c2cc1OC	none
COCCn1cnc2c1c(=O)n(CC(=O)OCC(=O)NCC(F)(F)F)c(=O)n2Cc1ccccc1	none (no result: ROMK mod)
O=C(O)[C@@H]1[C@@H]2C[C@@H]2CN1c1ncccc1[N+](=O)[O-]	none
Cc1c(Cl)cccc1NC(=O)[C@@H](NC(=O)c1ccccc1Cl)C(C)C	none
COc1ccc(Cl)cc1NC(=O)C1CCCO1 (centres undefined)	none
COc1ccccc1/C=C\C=N\n1c(-c2ccc(Cl)cc2Cl)n[nH]c1=S	WT yeast gro inh 65
COCCNC(=S)Nc1cc(OC)c(OC)cc1C#N	none
CC1CCCN(CCCOc2ccccc2-c2ccccc2)C1 (centres undefined)	p47phox inh 31
Oc1ccc(/C=N/N2CCN(C3c4ccccc4-c4ccccc43)CC2)c(O)c1	WT yeast gro inh 98
CN1CCN(Cc2nc3ccccc3c(=O)n2Cc2nc(-c3cccc([N+](=O)[O-])c3)cs2)CC1	none
O=C(CSc1nc(-c2ccc(F)cc2)nc2c1Cc1ccccc1O2)Nc1cccc(C(=O)O)c1	14-3-3 Bad inh 95
COc1ccc(N2C(=O)CN=C2Nc2nc(C)cc(C)n2)cc1	none
O=[N+]([O-])c1ccc(Sc2ncc3ccccn23)nc1	none (no result: ROMK mod, WT yeast gro inh)
CCCCNC(=O)CC1C(=O)N(Cc2ccccc2)C(C)c2nc3ccccc3n21 (centres undefined)	none (no result: Cl transport mod)
Cc1ccc(N2CCN(c3ccc(NC(=O)CCC(=O)O)cc3)CC2)cc1	none
N/C(=N\OC(=O)COc1ccc2ccccc2c1Br)c1ccccn1	WT yeast gro inh 64
CCOC(=O)c1c(-c2ccc(C)o2)csc1NC(=S)NC(=O)c1cccs1	Cl transport mod 6.3
Cc1ccc(C(c2nnnn2C2CCCCC2)N(C)C2CCCCC2)cc1 (centres undefined)	WT yeast gro inh 81
Cc1ccccc1CSc1nc(C(C)(C)C)cc(=O)[nH]1	none
CC(=O)c1ccc(NC(=O)CN(C)CC(=O)Nc2cccc(F)c2)cc1	14-3-3 Bad inh 90
c1ccc(N/N=C(\Cc2nc3ccccc3[nH]2)c2ccccc2)cc1	WT yeast gro inh 72.0 (no result: ROMK mod)
O=C(CSc1nc(CCC2CCCC2)nc2ccccc12)NCc1ccc2c(c1)OCO2	Cl transport mod 21
Cc1cccc(-c2nnc(SCc3ccccc3)o2)c1	WT yeast gro inh 65 (no result: ROMK mod)
N#Cc1cc2c(=O)n3ccccc3nc2n(-c2ccccc2Cl)c1=O	none
CCOc1cc(CNCCO)cc(Br)c1OCc1ccccc1Cl	WT yeast gro inh 98
COCCNC(=O)CSc1nnc(-c2ccccc2F)n1Cc1ccccc1	none
Cc1onc(-c2c(F)cccc2Cl)c1C(O)c1ccc(F)cc1 (centres undefined)	none (no result: WT yeast gro inh)
CCN(CCCNC(=O)C1CCC(=O)N1Cc1ccc(F)cc1)c1cccc(C)c1 (centres undefined)	none (no result: ROMK mod)
Cc1nn(CCc2nn[nH]n2)c2nc(-c3ccc(C4CCCCC4)cc3)cc(C(F)(F)F)c12	WT yeast gro inh 98
COc1ccc(C2C(C(=O)O)c3ccccc3C(=O)N2Cc2ccco2)cc1 (centres undefined)	none (no result: ROMK mod, WT yeast gro inh)
CC1=CCC(/C=N\Nc2nnc3c(n2)[nH]c2ccccc23)CC1 (centres undefined)	none (no result: ROMK mod)
COc1ccc(-c2csc(NC(=O)c3nc(-c4ccccc4)oc3C)n2)cc1	none (no result: ROMK mod)
COc1ccc2[nH]c3nc(SCc4nnc(-c5ccccc5)o4)nnc3c2c1	14-3-3 Bad inh 74 (no result: ROMK mod)
COC(=O)Nc1ccc(S(=O)(=O)N2CCCC(C(=O)NC3CCS(=O)(=O)C3)C2)cc1 (centres undefined)	none (no result: ROMK mod)
Cc1ccc(OCC(=O)NC2=NCCS2)cc1	p47phox inh 47 (no result: ROMK mod)
O=C(O)C1CCCCC1C(=O)Nc1ccc(F)cc1F (centres undefined)	WT yeast gro inh 96.9 (no result: ROMK mod)
Cc1ccc(NC(=O)C(NS(=O)(=O)c2cccc3nsnc23)C(C)C)nc1 (centres undefined)	none (no result: ROMK mod)
CC(CCc1ccco1)NC(=O)c1cccc2c1C(=O)N(C1CCCCC1)C2 (centres undefined)	WT yeast gro inh 60
CC(C)(C)c1ccc(C(=O)N2CCNCC2)cc1	p47phox inh 38
COCCNC(=O)c1onc(CSc2ccccc2C)c1C(=O)O	none (no result: ROMK mod)
N#C/C(=C\Nc1ccc2cn[nH]c2c1)c1nc(-c2ccccc2)cs1	14-3-3 Bad inh 85.7
Cc1cccc2c1N(CCCOc1ccc(C(C)(C)C)cc1)C(=O)C2=O	WT yeast gro inh 97 (no result: ROMK mod)
CC(=O)N1CCN(Cc2nc3cc(NC(=O)NC4CCCCC4)ccc3n2C)CC1	none
CCOc1cc(CNCCO)cc(Br)c1OCc1ccc(Cl)cc1	none (no result: ROMK mod)
CCCCNC(=S)Nc1ccc(Oc2ccccc2)cc1	WT yeast gro inh 65.1
O=C(Nc1nnc(-c2ccc(Cl)cc2)o1)c1cccc(N2C(=O)CCC2=O)c1	Cl transport mod 17 (no result: ROMK mod)
O=S(=O)(Nc1nc(-c2sccc2Cl)cs1)c1cc(Cl)ccc1Cl	14-3-3 Bad inh 87 (no result: ROMK mod, Cl transport mod)
c1ccc(OCCSc2nnnn2-c2ccccc2)cc1	Cl transport mod -3.8 (no result: ROMK mod)
Cc1cc(NC(=O)CSc2ccc3nnc(-c4ccc(F)cc4)n3n2)no1	none
CCOC(=O)/C(C#N)=N/Nc1ccccc1C#N	none (no result: WT yeast gro inh)

High-throughput results deposited in PubChem by several laboratories.
